Test results from ChEMBL document CHEMBL1141177, “The novel L- and D-amino acid derivatives of hydroxyurea and hydantoins: synthesis, X-ray crystal structure study, and cytostatic and antiviral activity evaluations” (J Med Chem, 2005).
≈ marks a conversion by molar mass, not a printed value.

What was measured:
MCF7 = assay: Inhibition of breast carcinoma cell line (MCF-7) growth; assay type: functional, cell-based; details: Homo sapiens
Procedure, shortened: (§1)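 Monolayers in DMEM with 10% FBS, 2 mM L-glutamine, penicillin/streptomycin, 37 °C, 5% CO2. Cells seeded on day 0, then compounds added in 5- and 10-fold dilutions (10^-8–10^-4 M) for 72 h. MTT read-out at 570 nm. Percent growth calculated relative to time-zero and untreated OD. Quadruplicates in three experiments; IC50 by linear interpolation, highest concentration reported as ">" when not reached.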

L1210 = assay: Inhibition of murine leukemia cells (L1210) growth; assay type: functional, cell-based; details: Mus musculus
HEL [1] = assay: Minimum cytotoxic concentration of compound that causes alteration of cell morphology in human embryonic lung cells; assay type: functional
Procedure, shortened: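 Human embryonic lung (HEL) cells were examined microscopically. MCC is the minimum concentration that causes a detectable alteration of cell morphology.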

WI-38 = assay: Inhibition of normal human fibroblast cell line (WI 38) growth; assay type: functional, cell-based; procedure, shortened: as §1
MIA PaCa-2 = assay: Inhibition of pancreatic carcinoma cell line (MiaPaCa-2) growth; assay type: functional, cell-based; details: Homo sapiens; procedure, shortened: as §1
[2] = Effective concentration required to reduce plaque formation by AD-169 strain of CMV virus in Human embryonic lung cells; assay type: functional, cell-based
Procedure, shortened: (§2)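 Plaque reduction assay in human embryonic lung (HEL) cell cultures, virus input 100 plaque forming units. Viruses: CMV strains AD-169 and Davis, VZV TK+ strain OKA and TK− strain 07/1. EC50 is the concentration that reduces virus plaque formation by 50%.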

HEp-2 = assay: Inhibition of laryngeal carcinoma cell line (Hep-2) growth; assay type: functional, cell-based; details: Homo sapiens; procedure, shortened: as §1
MOLT-4 = assay: Inhibition of human T-lymphocyte cell line (Molt4/C8) growth; assay type: functional, cell-based
[3] = Effective concentration required to reduce plaque formation by Davis strain of CMV virus in Human embryonic lung cells; assay type: functional, cell-based; procedure, shortened: as §2
HEL [4] = assay: Cytotoxic concentration to reduce the 50% cell growth of human embryonic lung cells; assay type: functional
SW-620 = assay: Inhibition of colon carcinoma cell line (SW 620) growth; assay type: functional, cell-based; details: Homo sapiens; procedure, shortened: as §1
Human alphaherpesvirus 3 [5] = assay: Effective concentration of compound required to reduce plaque formation by OKA strain of thymidine kinase positive VZ virus TK+ in human embryonic lung cells; assay type: functional, organism-based; details: Human alphaherpesvirus 3, lung
Human alphaherpesvirus 3 [6] = assay: Reduction of plaque formation by VZV07/1 strain of thymidine kinase(TK-) deficient VZ virus in human embryonic lung cells; assay type: functional, organism-based; details: Human alphaherpesvirus 3, lung
HeLa = assay: Inhibition of cervical carcinoma cell line (HeLa) growth; assay type: functional, cell-based; details: Homo sapiens; procedure, shortened: as §1
Cytomegalovirus [7] = assay: Effective concentration of the compound to reduce plaque-formation of Cytomegalovirus davis strain in human embryonic lungcell cultures; assay type: functional, organism-based; details: Human betaherpesvirus 5; procedure, shortened: as §2
Cytomegalovirus [8] = assay: Effective concentration to reduce plaque formation of Cytomegalovirus AD-169 strain in human embryonic lung cell cultures; assay type: functional, organism-based; details: Human betaherpesvirus 5, lung; procedure, shortened: as §2
[9] = Homo sapiens, HEL, read-out: CC50

Compound | IC50 (MCF7) | IC50 (L1210) | MCC (HEL [1]) | IC50 (WI-38) | IC50 (MIA PaCa-2) | EC50 [2] | IC50 (HEp-2) | IC50 (MOLT-4) | EC50 [3] | CC50 (HEL [4]; [9]) | IC50 (SW-620) | EC50 (Human alphaherpesvirus 3 [5]) | EC50 (Human alphaherpesvirus 3 [6]) | IC50 (HeLa) | EC50 (Cytomegalovirus [7]) | EC50 (Cytomegalovirus [8]) | CC50 (HEL [4])
O=C(C(NC(=O)n1nnc2ccccc21)c1ccccc1)N1CCCCC1 (stereo not drawn) | 67.4 µM | 82 µM | 200 µg/mL | ≥ 100 µM | ≥ 100 µM | > 80 µg/mL | > 100 µM | 82 µM | > 80 µg/mL | 188 µg/mL (≈ 517 µM) | > 100 µM | > 80 µg/mL | > 80 µg/mL | > 100 µM |  |  | 
O=C(C(Cc1ccccc1)NC(=O)n1nnc2ccccc21)N1CCCC1 (stereo not drawn) | ≥ 100 µM | 133 µM | > 200 µg/mL | > 100 µM | > 100 µM | > 200 µg/mL | ≥ 100 µM | 123 µM | > 200 µg/mL | 148 µg/mL (≈ 406 µM) | > 100 µM | 117 µg/mL (≈ 322 µM) | 106 µg/mL (≈ 292 µM) | > 100 µM |  |  | 
CC(C)C1NC(=O)N(C2CCCCC2)C1=O (stereo not drawn) | > 100 µM | > 200 µM | ≥ 100 µg/mL | > 100 µM | > 100 µM | 45 µg/mL (≈ 201 µM) | 100 µM | > 200 µM | 41 µg/mL (≈ 183 µM) | > 50 µg/mL | > 100 µM | 45 µg/mL (≈ 201 µM) | 29 µg/mL (≈ 129 µM) | > 100 µM |  |  | 
O=C(NC1CCCCC1)C(Cc1ccccc1)NC(=O)n1nnc2ccccc21 (stereo not drawn) | 20.7 µM | 126 µM | 80 µg/mL | 63.2 µM | ≥ 100 µM | > 16 µg/mL | 64.5 µM | 116 µM | > 16 µg/mL | 33 µg/mL (≈ 84.3 µM) | 110 µM |  |  | 34.3 µM |  |  | 
Nc1ccn(C[C@@H](CO)OCP(=O)(O)O)c(=O)n1.O.O [CIDOFOVIR] |  |  | > 400 µg/mL |  |  | 0.13 µg/mL |  |  | 0.13 µg/mL | 21.3 µg/mL |  |  |  |  | 0.13 µg/mL | 0.13 µg/mL | 21.3 µg/mL
O=C(NC1CCCCC1)C(NC(=O)n1nnc2ccccc21)c1ccccc1 (stereo not drawn) | 57.6 µM | 95 µM | ≥ 16 µg/mL | > 100 µM | ≥ 100 µM | > 3.2 µg/mL | 69.7 µM | 92 µM | > 16 µg/mL | 15 µg/mL (≈ 39.7 µM) | > 100 µM | > 0.64 µg/mL | > 3.2 µg/mL | 67 µM |  |  | 
CC(C)C1NC(=O)N(C2CCCC2)C1=O (stereo not drawn) | > 100 µM | > 200 µM | > 100 µg/mL | > 100 µM | > 100 µM | > 100 µg/mL | 98 µM | > 200 µM | > 100 µg/mL | > 50 µg/mL | > 100 µM | > 84 µg/mL | > 90 µg/mL | > 100 µM |  |  | 
CC(C)C(NC(=O)n1nnc2ccccc21)C(=O)NC1CCCC1 (stereo not drawn) | 79.3 µM | > 200 µM | > 200 µg/mL | ≥ 100 µM | > 100 µM | > 200 µg/mL | 60.3 µM | > 200 µM | > 200 µg/mL |  | > 200 µM | > 80 µg/mL | > 200 µg/mL | 96.4 µM |  |  | 
O=C(NC(c1ccccc1)c1ccccc1)C(NC(=O)n1nnc2ccccc21)c1ccccc1 (stereo not drawn) | 34.2 µM | 114 µM | 80 µg/mL | 100 µM | 42.5 µM | > 16 µg/mL | 59.1 µM | 89 µM | > 16 µg/mL | 38.3 µg/mL (≈ 83 µM) | 51.7 µM | > 3.2 µg/mL | > 3.2 µg/mL | 33.3 µM |  |  | 
CC(C)C(NC(=O)n1nnc2ccccc21)C(=O)NC1CCCCC1 (stereo not drawn) | 79.3 µM | 108 µM | ≥ 80 µg/mL | ≥ 100 µM | > 100 µM | > 80 µg/mL | 60 µM | 97 µM | > 16 µg/mL | 90 µg/mL (≈ 262 µM) | > 100 µM | > 3.2 µg/mL | > 3.2 µg/mL | 96.4 µM |  |  | 
O=C1NC(c2ccccc2)C(=O)N1C1CCCC1 (stereo not drawn) | 22 µM | > 200 µM | ≥ 20 µg/mL | > 100 µM | > 100 µM | > 20 µg/mL | > 100 µM | > 200 µM | > 4 µg/mL | 27.4 µg/mL (≈ 112 µM) | > 100 µM | > 4 µg/mL | 9 µg/mL (≈ 36.8 µM) | > 100 µM |  |  | 
O=C(NCC1CCCCC1)C(NC(=O)n1nnc2ccccc21)c1ccccc1 (stereo not drawn) | 35.6 µM | 98 µM | ≥ 16 µg/mL | > 100 µM | 72.7 µM | > 16 µg/mL | 68.6 µM | 73 µM |  | 43.4 µg/mL (≈ 111 µM) | > 100 µM | > 3.2 µg/mL | > 3.2 µg/mL | 79.8 µM |  |  | 
O=C1NC(c2ccccc2)C(=O)N1Cc1ccccc1 (stereo not drawn) | 3.3 µM | > 200 µM | 100 µg/mL | 78.9 µM | 68.9 µM | 7.6 µg/mL (≈ 28.5 µM) | 82.9 µM | > 200 µM | 4 µg/mL (≈ 15 µM) | 12.5 µg/mL (≈ 46.9 µM) | 96.8 µM | 15 µg/mL (≈ 56.3 µM) | 11 µg/mL (≈ 41.3 µM) | > 100 µM |  |  | 
Nc1nc2c(ncn2COC(CO)CO)c(=O)[nH]1 [GANCICLOVIR] |  |  | > 400 µg/mL |  |  | 0.24 µg/mL (≈ 0.94 µM) |  |  | 0.34 µg/mL (≈ 1.33 µM) |  |  |  |  |  | 0.34 µg/mL (≈ 1.33 µM) | 0.24 µg/mL (≈ 0.94 µM) | 
O=C(NC1CCCC1)C(Cc1ccccc1)NC(=O)n1nnc2ccccc21 (stereo not drawn) | 92 µM | 68 µM | 16 µg/mL | > 100 µM | > 100 µM | > 3.2 µg/mL | 95 µM | 61 µM | > 3.2 µg/mL | 15.5 µg/mL (≈ 41.1 µM) | > 100 µM | > 3.2 µg/mL | > 3.2 µg/mL | 53.8 µM |  |  | 
O=C(NC(c1ccccc1)c1ccccc1)C(Cc1ccccc1)NC(=O)n1nnc2ccccc21 (stereo not drawn) | 16.3 µM | 17 µM | 80 µg/mL | 14.3 µM | 23.9 µM | > 16 µg/mL | 40.5 µM | 15 µM |  | 17.3 µg/mL (≈ 36.4 µM) | 37.6 µM | > 0.13 µg/mL | > 0.13 µg/mL | 30.2 µM |  |  | 
